Compound activity from PubChem.
Most compounds without a hit are left out; they make up all but 2.9% or so of the library.
OX1R antag-1 – human HCRTR1 antagonism; CHO/OX1R cells, Fluo-8 calcium fluorescence, orexin A; 330,000 tested, 0.43% active; AID 434989; inhibition, % at 5 µM;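 active means inhibition above its plate's threshold, mean inhibition of all tested compounds on the plate plus 3 SD, cut at about 37% in these data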;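 further: 0% = orexin A challenge wells and 100% = SB-334867-A antagonist wells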
Target sequence (O43613 whole entry, looked up): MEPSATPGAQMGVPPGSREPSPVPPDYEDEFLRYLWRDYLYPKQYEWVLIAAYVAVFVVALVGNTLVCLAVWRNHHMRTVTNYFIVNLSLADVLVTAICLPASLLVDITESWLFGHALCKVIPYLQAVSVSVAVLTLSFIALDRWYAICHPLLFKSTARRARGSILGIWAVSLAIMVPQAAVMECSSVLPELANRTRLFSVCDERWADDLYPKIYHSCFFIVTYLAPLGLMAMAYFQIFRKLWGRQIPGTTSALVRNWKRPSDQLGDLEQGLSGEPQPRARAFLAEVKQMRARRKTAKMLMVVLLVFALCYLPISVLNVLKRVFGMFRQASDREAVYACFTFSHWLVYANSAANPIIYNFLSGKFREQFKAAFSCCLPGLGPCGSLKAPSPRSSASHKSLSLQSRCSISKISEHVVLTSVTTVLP
CHO parental Ca – signal in parental CHO cells, OX1R antagonist counter-screen. parental CHO-K1, ATP-induced calcium, Fluo-8 fluorescence. inhibition, % at 5.6 µM. 330,000 tested, 0.63% active;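 active means inhibition above that plate's mean sample inhibition plus 3 SD, cut at about 26% in these data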;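 further: 0% = ATP-challenged DMSO wells and 100% = DMSO wells without ATP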
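Test system: parental CHO cells; detection: calcium-sensitive Fluo-8 fluorescence; evaluation: percent inhibition of calcium signal; also added: ATP as calcium-mobilizing challenge; repeats: one well per compound; control set: ATP-challenged DMSO wells low, unchallenged DMSO wells high; compound: single nominal dose of 5.6 µM per compound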
CHO-K1 Ca antag – M1 antagonist counterscreen hit in parental CHO-K1 cells. ATP-induced calcium, Fluo-8 fluorescence. inhibition, % at 3 µM. 360,000 tested, 0.6% active;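 active means inhibition above a per-plate cutoff, the plate's mean sample inhibition plus 3 SD, cut at about 24% in these data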;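 further: 0% = DMSO plus EC80 ATP and 100% = DMSO alone without ATP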
CHO-K1 Ca ag – counter-screen for M1 agonists: effect in parental CHO-K1 cells | AID 602248 | activation, % at 3 µM | Fluo-8 calcium fluorescence; scaled to maximal ATP response, vehicle zero | 360,000 tested, 0.48% active; in the data active means activation above about 15%;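 further: untransfected CHO-K1 host cells lacking M1 receptor as counterscreen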
OX1R antag-2 – antagonists of human orexin 1 receptor (OX1R). 330,000 tested, 1.8% active. inhibition, % at 6.6 µM. OX1R-expressing cells, FRET antagonist read-out. O43613; in the data active means inhibition mostly above about 38%, no sharp cut-off; inactive means mostly below about 40%;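 further: 0% = agonist challenge alone and 100% = reference antagonist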
CHO-K1 Ca PAM – M1 PAM counterscreen hit in parental CHO-K1 cells; activation, % at 3 µM; 360,000 tested, 0.02% active; ATP EC20, Fluo-8 calcium fluorescence; 0% at ATP EC20, 100% at ATP max;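 active means activation above the run cutoff, the mean activation of all test compounds plus 3 SD, cut at about 40% in these data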;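 further: peak over basal fluorescence ratio in a 140 s read after ATP addition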
OX1R HTRF confirm – confirmation of human orexin 1 receptor antagonists, HTRF format. shares compounds with OX1R antag-2. OX1R-expressing cells, HTRF antagonist assay. inhibition, % at 6.6 µM. 1,800 tested, 49% active. AID 492964; in the data active means inhibition above about 55%;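 further: CHO cells expressing OX1R stimulated with orexin A at about EC80; 0% = agonist challenge alone and 100% = reference antagonist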
CHO-K1 HTRF – signal in parental CHO-K1 cells, OX1R antagonist counter-screen; shares compounds with OX1R antag-2; HTRF counterscreen; inhibition, % at 6.6 µM; 1,800 tested, 48% active; AID 493232; in the data active means inhibition above about 17%;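 further: 0% = agonist challenge with vehicle and 100% = vehicle alone without agonist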
* = called active by the depositor; · = not tested or not shown; + = active, no number.

SMILES	OX1R antag-1	CHO parental Ca	CHO-K1 Ca antag	CHO-K1 Ca ag	OX1R antag-2	CHO-K1 Ca PAM	OX1R HTRF confirm	CHO-K1 HTRF
CC(NC(=O)COC(=O)c1ccc([N+](=O)[O-])s1)c1ccccc1 (stereo not drawn)	-10.4	-9.5	1.3	0.1	81.3*	-7.6	24.2	17.4*
CCOC(=O)N/N=C\c1ccc(C)s1	3.3	0.4	-6.6	-0.1	15.3	1.9	·	·
Cc1cccc(C)c1NC(=O)C1C2C=CC(C2)C1C(=O)O (stereo not drawn)	-1.7	1.2	-4.2	0.4	10.7	13.6	·	·
O=C1N=C(N2CCOCC2)S/C1=C\c1cccs1	-4.9	-3.0	-11.9	0.2	41.4	4.3	·	·
CCOc1ccc(/C=C2\SC(=S)N(CC(=O)Nc3ccccn3)C2=O)cc1	-6.0	-12.7	-4.1	0.2	15.7	-11.5	·	·
O=C(c1cc([N+](=O)[O-])cc([N+](=O)[O-])c1)N(c1ccccn1)c1ccccn1	4.8	7.7	13.1	-0.3	103.4*	-10.7	48.8	71.8*
COCCn1c(=N)c(C(=O)NCc2ccco2)cc2c(=O)n3ccccc3nc21	-35.4	-15.5	-3.3	0.2	166.6*	8.9	53.9	71.6*
CCOC(=O)c1c(C)[nH]c(C(=O)COC(=O)c2ccc(O)cc2O)c1C	-3.7	2.4	-10.4	0.7	11.0	20.0	·	·
N#Cc1cc2c(=O)n3ccccc3nc2n(Cc2ccco2)c1=NC(=O)c1ccco1	-15.7	-10.6	1.9	-0.5	77.1*	4.4	47.1	42.5*
CC1(C)N([O-])C2=C(c3ccccc3C2=O)[N+](=O)C1(C)C	0.8	0.8	1.7	0.2	168.9*	4.9	56.4*	66.1*
N#Cc1ccccc1OCCCN1CCC(Cc2ccccc2)CC1	-22.5	-15.4	5.3	2.5	6.5	0.2	·	·
Cc1cc(C)nc(NC(=O)c2cc([N+](=O)[O-])cc([N+](=O)[O-])c2)n1	-4.5	-4.5	8.6	-0.2	111.4*	-5.0	44.4	68.3*
N=c1c(C(=O)NCc2ccccc2)cc2c(=O)n3ccccc3nc2n1Cc1ccco1	-16.4	-25.1	-3.1	0.1	78.0*	17.6	32.0	11.4
Cc1ccc2c(c1)N(C(=O)CCC(=O)NCc1ccccn1)CC(C)O2 (stereo not drawn)	-9.7	17.8	-10.0	0.3	3.6	8.5	·	·
CCOC(=O)Cn1nnc(-c2ccc([N+](=O)[O-])cc2)n1	6.1	11.4	-10.6	1.5	96.4*	11.0	37.0	31.5*
N#CCCn1c(O)c(N=NC(=O)CNC(=O)c2cccs2)c2ccccc21	-21.5	-7.7	-2.3	0.9	93.0*	-2.2	38.4	50.3*
O=C(Nc1cccnc1)c1ccc([N+](=O)[O-])o1	-0.8	-3.4	-9.1	3.1	78.7*	4.7	58.2*	88.4*
COc1cccc(CNC(=O)CCC2CCCN(C(=O)C3=CC(=O)CC(C)(C)O3)C2)c1 (stereo not drawn)	-29.2	-17.8	16.8	-0.7	36.8	-3.8	·	·
Cc1ccc(OCC(=O)Nc2sc3c(c2C#N)CC(C)(C)NC3(C)C)cc1	-19.5	-12.5	-13.4	0.6	16.9	17.4	·	·
CN(C(=O)CSc1ncc(C(F)(F)F)cc1Cl)c1c(N)n(Cc2ccccc2)c(=O)[nH]c1=O	20.1	-1.5	-12.8	2.0	88.5*	10.3	68.0*	3.8
COc1cccc(CNC(=O)Cn2ccc3cc(S(=O)(=O)N4CCCC4)ccc32)c1OC	-26.4	-17.6	-7.0	3.4	16.8	6.6	·	·
C=C(C)CNC(=S)N=Nc1c(O)[nH]c2ccc([N+](=O)[O-])cc12	-14.0	-10.0	-15.3	0.5	34.0	13.7	·	·
O=C(NCCc1ccccc1)[C@@H]1CC=C[C@@H]2CCN(Cc3ccccc3)C(=O)[C@@H]21	13.3	-13.6	-0.8	-0.2	78.7*	3.5	88.8*	6.9
CCOc1ccccc1N(CC(=O)NCCSc1ccccn1)S(=O)(=O)c1ccccc1	15.7	-37.1	-6.5	5.5	79.9*	10.5	77.3*	8.0
COc1cc2c(cc1OC)-c1c(OC)c(OC)cc3ccnc(c13)C2=O	-10.9	-6.8	-20.1	-0.3	79.6*	20.0	46.5	26.0*
SMILES	OX1R antag-1	CHO parental Ca	CHO-K1 Ca antag	CHO-K1 Ca ag	OX1R antag-2	CHO-K1 Ca PAM	OX1R HTRF confirm	CHO-K1 HTRF
O=C(COC(=O)c1ccc([N+](=O)[O-])s1)NCc1ccc(F)cc1	-8.8	-9.8	-0.1	1.6	89.1*	6.9	46.4	48.0*
O=S(=O)(Nc1nc2ccccc2nc1NCc1ccco1)c1ccc(F)cc1	-26.5	-11.7	-3.0	3.8	171.3*	14.1	18.4	3.2
CCOC(=O)c1c(C)[nH]c(C(=O)CN2C(=O)NC(C)(C)C2=O)c1C	·	·	6.3	0.3	·	-14.9	·	·
Cn1c(=S)n(CCC(=O)O)c2ccccc21	-4.4	1.6	-5.4	0.3	10.8	21.9	·	·
Nc1ccc2c(c1)C(=O)C(=O)c1ccccc1-2	-0.8	-16.8	-6.9	2.3	+	7.3	82.7*	41.3*
CN(CC(=O)NCCN1CCCCCC1)S(=O)(=O)c1cccc2nsnc12	-19.0	-19.7	1.8	0.0	80.4*	-1.1	33.6	41.5*
COc1c(C)cc(C(=O)C2CCCN(C(=O)c3cccc(F)c3)C2)cc1C (stereo not drawn)	8.7	-3.1	-2.6	3.4	105.7*	16.6	87.7*	-0.4
N#Cc1ccc(C(=O)OCC(=O)Nc2cccnc2Cl)cc1	-16.5	-2.7	-3.4	0.0	-4.9	-11.0	·	·
O=C1c2ccccc2C(=O)c2[nH]c(=O)[nH]c21	-14.1	-7.4	-9.5	1.1	82.3*	-3.6	70.6*	108.6*
O=C(Nc1cccc(-c2nnc(-c3ccccc3)o2)c1)c1ccc(Br)o1	31.3	-11.1	3.8	7.4	87.0*	11.7	51.6	10.3
CCNC1=C(Cl)C(=O)c2ccccc2C1=O	-14.6	7.8	-6.4	-0.6	178.4*	6.5	58.1*	92.7*
COC(CNC(=O)c1ccc2nc(-c3cccs3)c(-c3cccs3)nc2c1)OC	0.7	-17.7	-10.4	1.3	84.3*	21.6	42.0	6.5
COc1ccccc1C(=O)Oc1ccc2c(c1)O/C(=C\c1ccncc1)C2=O	-9.1	-6.3	4.4	1.5	77.8*	-9.4	19.3	-6.1
Cc1oc2c(c1C(=O)O)C(=O)c1ccccc1C2=O	-0.2	-5.9	2.8	-0.2	97.3*	0.8	71.9*	85.9*
CC(C#N)(NC(=O)CN1CCN(S(=O)(=O)c2ccccc2Cl)CC1)C1CC1 (stereo not drawn)	1.0	-14.7	-0.1	0.7	0.5	-9.0	·	·
COc1ccc(NC(=S)Nc2ccc3nsnc3c2)cc1	-28.3	-14.6	-5.2	4.1	87.7*	-2.2	43.8	39.9*
COC(=O)c1ccc(NC(=O)CCN2C(=O)CSC2=O)cc1	-20.6	-2.1	1.9	0.4	8.2	14.2	·	·
CN(CC(=O)NC1CCCCC1)S(=O)(=O)c1cccc2nsnc12	-30.4	-26.8	-0.3	0.6	94.9*	1.6	55.7*	36.6*
